From PubChem
VIM-2 inhibitor: VIM-2 metallo-beta-lactamase inhibitors, primary screen, biochemical, epi-absorbance readout, Pseudomonas aeruginosa enzyme; purified VIM-2, nitrocefin hydrolysis, epi-absorbance fluorescence; 290,000 compounds, 0.89% hits; inhibition, % at 5.6 µM;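 active means inhibition above the mean of all tested compounds plus 3 SD, cutoff set per screening run, cut at about 7.5% in these data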;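 further: red hydrolysis product quenches plate fluorescence so inhibitors raise well fluorescence; 0% = enzyme with DMSO and 100% = DMSO without enzyme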
PKA-R1A act: activators of PKA-R1A holoenzyme, primary screen, biochemical, fluorescence polarization, Cy5-IP20, bovine R1A, mouse PKAc; PKA-R1A dissociation; scaled: DMSO 0%, 113 µM cGMP 100%; activation, % at 11.4 µM; 340,000 compounds, 0.083% hits; AID 504707, 2011;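 active means percent activation above the mean of all tested compounds plus 3 SD, cut at about 19% in these data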;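 further: higher means more PKAc released from R1A so a rise in polarization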
PKA-R2B activ: activators of PKA-R2B holoenzyme, primary screen, biochemical, fluorescence polarization, Cy5-IP20, human; cAMP-dependent protein kinase catalytic subunit beta (Homo sapiens) + cAMP-dependent …; PKA-R2B holoenzyme dissociation; R2B truncated from residue 108, S112A mutant; 0% DMSO only, 100% 113 µM cGMP; activation, % at 11.4 µM; 340,000 compounds, 0.079% hits;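 active means activation above a cutoff set at the mean over all compounds plus 3 SD, cut at about 18% in these data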;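 further: higher means more holoenzyme dissociation and a rise in polarization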
Target sequence (P31323 whole entry, looked up, other chains not shown, the tested form may be a part): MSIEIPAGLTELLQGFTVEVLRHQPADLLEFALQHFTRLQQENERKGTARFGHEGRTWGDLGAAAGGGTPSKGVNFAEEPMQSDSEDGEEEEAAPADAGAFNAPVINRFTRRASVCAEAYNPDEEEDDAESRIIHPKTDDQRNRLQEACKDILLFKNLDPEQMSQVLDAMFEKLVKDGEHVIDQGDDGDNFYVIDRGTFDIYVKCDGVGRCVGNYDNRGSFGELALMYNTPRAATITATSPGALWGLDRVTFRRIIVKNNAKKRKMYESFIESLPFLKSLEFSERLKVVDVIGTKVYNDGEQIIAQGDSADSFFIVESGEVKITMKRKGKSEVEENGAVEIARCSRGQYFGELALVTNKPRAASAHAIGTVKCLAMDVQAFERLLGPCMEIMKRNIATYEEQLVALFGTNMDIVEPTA
bovine MsrA act: bovine MsrA enzyme activators, primary screen, biochemical, absorbance, HTS; purified bovine MsrA, absorbance read-out; activation, % at 10.6 µM; 360,000 compounds, 0.3% hits; AID 602163, 2012; in the data active means activation above about 7.5%;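 further: 0% = vehicle and 100% = reference activator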
MsrA inh: bovine MsrA enzyme inhibitors, primary screen, biochemical, absorbance, HTS; Methionine sulfoxide reductase A (Bos taurus); purified bovine MsrA, absorbance read-out; inhibition, % at 15.5 µM; 360,000 compounds, 0.75% hits; AID 651718, 2012; in the data active means inhibition above about 4.5%;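 further: 0% = vehicle wells with enzyme and 100% = reference inhibitor wells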
IMP-1 inh-1: IMP-1 metallo-beta-lactamase inhibitors, primary screen, biochemical, epi-absorbance readout, Pseudomonas aeruginosa enzyme | metallo-beta-lactamase IMP-1 (Pseudomonas aeruginosa) | purified IMP-1, nitrocefin hydrolysis, epi-absorbance fluorescence | inhibition, % at 5.6 µM | 290,000 compounds, 0.45% hits;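 active means inhibition above the mean plus 3 SD of all compounds in the same screening run, cut at about 4.5% in these data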;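 further: 0% = IMP-1 with DMSO and 100% = DMSO wells lacking enzyme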
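System: purified IMP-1 / Input: IMP-1 dispensed at 0.2 nM / Medium: 50 mM HEPES pH 7.1, 50 µM ZnSO4, 0.05% Brij 35 / Timing: 15 min enzyme–compound preincubation, then 25 min nitrocefin reaction, 25 °C / Technique: plate fluorescence quenching by hydrolysis product, ex 480/em 530 nm / Repeats: singlicate testing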
IMP-1 inh-2: IMP-1 metallo-beta-lactamase inhibitors, confirmation, selectivity assay for selective VIM-2 inhibitor project, biochemical, epi-absorbance readout, triplicate. shares compounds with VIM-2 inhibitor. 1,300 tested, under 10 active. AID 1856, 2009. inhibition, % at 5.6 µM. purified IMP-1, nitrocefin hydrolysis, epi-absorbance fluorescence; call rule not given here;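 further: 0% = enzyme with vehicle and 100% = vehicle without enzyme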
VIM-2 FRET ctr: VIM-2 inhibitors in FRET format, confirmation, artefact control for selective VIM-2 inhibitor project, biochemical, epi-absorbance artifact exclusion. shares compounds with VIM-2 inhibitor. purified VIM-2, CCF2 FRET substrate hydrolysis. inhibition, % at 5.6 µM. 1,300 compounds, 23% hits;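 active means inhibition above the mean of all tested compounds plus 3 SD, cut at about 19% in these data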;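 further: 0% = VIM-2 plus DMSO and 100% = no enzyme wells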
TEM-1 counter: TEM-1 serine beta-lactamase inhibitors, counter-screen for VIM-2 inhibitor project, biochemical, epi-absorbance, HTS | 1,300 compounds, 3% hits | Purified TEM-1, nitrocefin hydrolysis, epi-absorbance fluorescence | shares compounds with VIM-2 inhibitor | inhibition, % at 5.6 µM;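 active means inhibition above that campaign's mean inhibition plus 3 SD, cut at about 0.46% in these data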;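 further: 0% = TEM-1 with DMSO and 100% = TEM-1 with 100 µM potassium clavulanate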
Target sequence (P62593 whole entry, looked up): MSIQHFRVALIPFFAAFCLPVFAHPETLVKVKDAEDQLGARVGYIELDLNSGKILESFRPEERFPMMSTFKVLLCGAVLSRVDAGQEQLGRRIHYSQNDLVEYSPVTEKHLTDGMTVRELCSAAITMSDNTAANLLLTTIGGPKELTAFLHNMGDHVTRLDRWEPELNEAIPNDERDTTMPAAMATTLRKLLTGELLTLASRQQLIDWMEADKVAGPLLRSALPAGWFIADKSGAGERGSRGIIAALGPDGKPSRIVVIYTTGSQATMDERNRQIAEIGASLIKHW
VIM-2 inh conf: VIM-2 metallo-beta-lactamase inhibitors, confirmation, biochemical, epi-absorbance, hits shared with IMP-1 screen; shares compounds with VIM-2 inhibitor; purified VIM-2, nitrocefin hydrolysis; inhibition, % at 5.6 µM; 1,300 compounds, 96% hits; AID 2187, 2009;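 active means inhibition of the VIM-2 beta-lactamase enzyme above about 11% from the earlier first-round screen, limit read from the data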;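 further: 0% = VIM-2 with DMSO and 100% = buffer wells without enzyme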
The depositor's hits bear a star; · = not tested or not shown. Only some compounds are listed: those with a hit (about 2.1% of all), similar ones and a draw of the others.

SMILES	VIM-2 inhibitor	PKA-R1A act	PKA-R2B activ	bovine MsrA act	MsrA inh	IMP-1 inh-1	IMP-1 inh-2	VIM-2 FRET ctr	TEM-1 counter	VIM-2 inh conf
CC1CCN(S(=O)(=O)c2cccc(C(=O)Nc3nncs3)c2)CC1	-3	4	10	-4	1	-4	·	·	·	·
NC[C@H](Cc1ccccc1)NCCCCC1CCCCC1	·	-7	-1	1	-1	·	·	·	·	·
Cc1ccccc1NS(=O)(=O)c1ccc(F)cc1	-5	-5	-6	-10	0	-7	·	·	·	·
Cc1cccc(C2c3[nH]c4ccccc4c3CCN2C(=O)c2cc(CC(C)C)[nH]c(=O)n2)n1 (stereo unspecified)	24*	-8	-15	-5	1	-2	-4	58*	-5	36*
CCCCOCC1CN(CCCC)S(=O)(=O)c2c(cccc2Sc2ccc(SC)cc2)O1 (stereo unspecified)	·	·	·	·	1	·	·	·	·	·
CCSc1ccc2nnc(-c3cccs3)n2n1	17*	3	-16	-11	0	-2	-3	-3	-8	28*
C=C1CSc2nc(=O)c3c4c(sc3n21)CCCC4	14*	-12	-4	1	0	-2	-3	-1	-7	33*
Cn1c2ccccc2c(=O)c2ccc(C#CC3(N)CCCCC3)cc21	28*	-6	-1	-2	0	-3	-3	0	-10	39*
S=c1[nH]nc(-c2ccco2)n1C1CCCCC1	25*	-5	-2	-1	0	-2	-3	52*	-6	34*
Cc1cc(Cl)ccc1N(CC(=O)N(C)Cc1ccccc1)S(C)(=O)=O	·	4	-2	0	1	·	·	·	·	·
S=c1[nH]nc(-c2ccc3ccccc3n2)n1-c1ccc2c(c1)OCCO2	20*	-2	-1	-5	0	-2	-3	38*	-7	22*
C[C@@H]1CN([C@H](C)CO)C(=O)CCCn2nncc2CO[C@H]1CN(C)S(=O)(=O)c1ccc(F)cc1	·	-5	-11	-5	0	·	·	·	·	·
CCCCCCn1cc(C(=O)O)c(=O)c2cc(F)c(N3CCN(C)CC3)cc21	16*	3	-9	-3	·	2	-1	7	-1	19*
Cc1ccc2nc(Cl)c3cc(C(=O)N(CCN(C)C)Cc4ccco4)sc3c2c1	8.3*	-8	-8	-1	-1	2	·	·	·	·
O=C(COC(=O)CNC(=O)c1ccccc1Cl)Nc1ccccc1Cl	·	11	-3	-6	0	·	·	·	·	·
CCCC(=O)Nc1nnc(SCC(=O)N2C(C)CCCC2C)s1 (stereo unspecified)	-2	2	9	1	0	-3	·	·	·	·
CCOC(=O)CSc1nc2sc3c(c2c(=O)n1-c1ccc(OC)cc1)CCN(C)C3	-1	-11	2	-5	4	-3	·	·	·	·
CC[C@]12c3[nH]c4ccccc4c3CCN1C(=O)C(CC(=O)NCc1cccc(C(F)(F)F)c1)C[C@@H]2C(=O)N1CCN(C(=O)c2ccco2)CC1 (stereo partly specified)	·	1	-2	-9	-1	·	·	·	·	·
COc1ccc(CC(=O)N2CCN(S(=O)(=O)c3cc(Cl)ccc3Cl)CC2)cc1	·	1	-3	0	-1	·	·	·	·	·
CCc1cc(=O)oc2cc(C)cc(OCC(=O)NC3CCN(Cc4ccccc4)CC3)c12	13*	-1	-8	-4	-1	-4	-3	0	-5	24*
CS(=O)(=O)N1CCN(c2ccc(NC(=O)COc3ccccc3[N+](=O)[O-])cc2)CC1	-3	-1	-3	-4	1	-1	·	·	·	·
COc1ccc(C2=Nn3c(nnc3-c3ccncc3)SC2)cc1OC	64*	-13	-9	-9	3	1	-2	0	-4	75*
Cc1ccc(C(=O)NC(=S)Nc2ccc(S(=O)(=O)N3CCN(C)CC3)cc2)cc1	31*	3	7	-2	0	-2	-2	0	-8	63*
O=S1(=O)CC(N2CCSCC2)CN1Cc1cn(Cc2ccccc2)nn1 (stereo unspecified)	·	·	·	-2	0	·	·	·	·	·
COc1ccc(S(=O)(=O)N2CCOCC2)cc1NC(=O)COC(=O)CCS(=O)(=O)c1ccc(C)cc1	·	5	-8	-3	0	·	·	·	·	·
SMILES	VIM-2 inhibitor	PKA-R1A act	PKA-R2B activ	bovine MsrA act	MsrA inh	IMP-1 inh-1	IMP-1 inh-2	VIM-2 FRET ctr	TEM-1 counter	VIM-2 inh conf
CC(/C=N/Nc1nc(N2CCCCC2)nc(N2CCCCC2)n1)=C\c1ccccc1	-1	-8	-4	-5	2	-3	·	·	·	·
CCOC(=O)c1cnc2c(ccc3ccccc32)c1Cl	-1	0	4	-5	-1	-3	·	·	·	·
Cc1nc2ccccc2c2oc(C(=O)N3CCN(C4CCCCC4)CC3)cc12	19*	-3	-14	0	-1	-3	-2	4	-6	38*
Cc1ccccc1OCC(=O)Nc1c2c(nn1C(C)(C)C)CS(=O)(=O)C2	-1	-4	-8	-8	0	2	·	·	·	·
COc1cc(/C=N/N2CCN(Cc3ccc(C)cc3)CC2)cc(OC)c1O	22*	3	-3	-4	0	-8	-6	-8	-9	32*
S=c1[nH]nc(C2CC2)n1Cc1ccco1	25*	5	3	2	1	2	-3	56*	-7	36*
COc1ccc(/C=C2\SC(=S)N(CCCC(=O)N3CCN(C)CC3)C2=O)cc1	15*	4	14	-13	-1	0	-2	0	-7	27*
Cc1nn2c(-c3ccco3)nnc2c2ccccc12	13*	6	-7	-2	0	0	-2	-2	-4	27*
Nc1nc(=S)c2ncn(C3OC(CO)C(O)C3O)c2[nH]1 (stereo unspecified)	22*	1	-5	-9	0	0	-1	31*	-6	26*
Cc1c(C)c2ccc(OCC(=O)NC3CCN(Cc4ccccc4)CC3)c(C)c2oc1=O	21*	7	-8	-2	0	-2	-3	0	-11	31*
CC(=O)c1ccc2c(c1)c(C#N)c1ccccc1[n+]2[O-]	24*	6	6	-9	2	2	-2	3	2.7*	28*
